Experimental findings from publication PMC7472862 (Heliyon, 2020) are described below.

Where “and” joins values, the source holds several entries; their conditions need not be identical. Equal values may be shown once.

Assay [1] is described as follows: ABTS radical scavenging assay. The essentials:
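ABTS radical cation formed by mixing 7 mM ABTS with 2.4 mM ammonium persulfate (1:1) and leaving 18–24 h in the dark at room temperature. Test compound (20–300 µg/mL) added to the ABTS solution and absorbance read at 734 nm. % inhibition = (OD control − OD sample)/OD control × 100, and IC50 taken from this. Ascorbic acid (10–150 µg/mL) served as positive control.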

A further assay concerns the target rat α-glucosidase. The experiment in a line: α-glucosidase inhibition method. It is filed as biochemical. The method, boiled down: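 Enzyme was the supernatant of rat intestinal acetone powder in saline, sonicated at 4 °C and spun at 1008 ×g (4 °C, 30 min). Test compound (20–300 µg/mL) and enzyme pre-incubated 5 min at 37 °C in 50 mM phosphate pH 6.8. 3 mM PNPG added, then 30 min at 37 °C and A405 read.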

Assay [2] is described as follows: DPPH free radical scavenging assay. The method, boiled down:
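Test compound (20–300 µg/mL) mixed with an equal volume of DPPH solution, shaken vigorously, then kept 30 min in the dark at room temperature. Absorbance read at 517 nm. % scavenging = (OD control − OD sample)/OD control × 100, and IC50 derived from this. Ascorbic acid (10–150 µg/mL) served as positive control.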
On the technique in general: Loss of DPPH colour is used to gauge radical scavenging.

Assay [3] concerns the target T1, porcine pancreatic α-amylase (Sus scrofa, UniProt P00690).
T1 sequence (P00690 16-511): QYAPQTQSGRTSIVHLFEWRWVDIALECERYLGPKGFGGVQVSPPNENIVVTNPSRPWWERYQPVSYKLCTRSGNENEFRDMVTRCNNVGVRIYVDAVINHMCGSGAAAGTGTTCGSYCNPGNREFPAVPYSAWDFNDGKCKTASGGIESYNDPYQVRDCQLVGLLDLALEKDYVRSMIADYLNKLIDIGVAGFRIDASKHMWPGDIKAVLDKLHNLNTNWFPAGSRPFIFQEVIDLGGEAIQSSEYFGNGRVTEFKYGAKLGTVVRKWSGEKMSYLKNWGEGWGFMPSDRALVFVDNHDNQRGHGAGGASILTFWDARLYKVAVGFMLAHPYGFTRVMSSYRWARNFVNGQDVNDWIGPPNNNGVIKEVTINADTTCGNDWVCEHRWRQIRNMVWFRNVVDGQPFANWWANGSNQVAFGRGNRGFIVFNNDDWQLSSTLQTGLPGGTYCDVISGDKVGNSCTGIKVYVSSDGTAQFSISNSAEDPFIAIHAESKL
The experiment in a line: biochemical. As to conditions: α-Amylase inhibition method IC50 value.

By IC50 is commonly meant the midpoint of a concentration-inhibition curve. Low readings indicate greater potency, high ones weaker potency. In the case of `CCN(O)N=Nc1ccc(S(=O)(=O)Nc2onc(C)c2C)cc1` [SF-2, 3ـhydroxyـ3ـethylـ1ـ(4ـ(Nـ(3,4ـdimethylisoxazolـ5ـyl)sulfamoyl)phenyl)triazene], the “ABTS Assay IC50 value” in assay [1] came to 229.83 µg/mL. At rat α-glucosidase, the “α-Glucosidase inhibition method IC50 value” is 248.64 µg/mL. Moreover, the “DPPH Assay IC50 value” in assay [2] amounted to 614.17 µg/mL. In assay [3], it took 625 µM to reach half-maximal inhibition (IC50).
`Cc1cc(NS(=O)(=O)c2ccc(N=NN(C)O)cc2)no1` [SM-1, 3ـhydroxyـ3ـmethylـ1ـ(4ـ(Nـ(5ـmethylisoxazolـ3ـyl)sulfamoyl)phenyl)triazene]: in assay [1], the “ABTS Assay IC50 value” turned out to be 252.96 µg/mL. Moreover, the “DPPH Assay IC50 value” in assay [2] was 426 µg/mL and 426.75 µg/mL. This compound also gave an IC50 in assay [3] of 698 µM.
Consider `O=C1O[C@H]([C@@H](O)CO)C(O)=C1O` [ascorbic acid, reference compound], for which the “ABTS Assay IC50 value” in assay [1] was 69.13 (ascorbic acid) μg/mL. Also, the “DPPH Assay IC50 value” in assay [2] is reported as 29.12 (ascorbic acid) μg/mL.
In the case of `CCN(O)N=Nc1ccc(S(=O)(=O)Nc2nccs2)cc1` [ST-2, 3ـhydroxyـ3ـethylـ1ـ(4ـ(Nـ(thiazolـ2ـyl)sulfamoyl)phenyl)triazene], the “ABTS Assay IC50 value” in assay [1] is 232.39 µg/mL and 232.393 µg/mL. In addition, on rat α-glucosidase, the “α-Glucosidase inhibition method IC50 value” was determined as 219 µg/mL. The “DPPH Assay IC50 value” in assay [2] was 532.35 µg/mL. In assay [3], this compound gave an IC50 of 707 µM.
In the case of `CCCN(O)N=Nc1ccc(S(=O)(=O)Nc2cc(C)on2)cc1` [SM-3, 3ـhydroxyـ3ـpropylـ1ـ(4ـ(Nـ(5ـmethylisoxazolـ3ـyl)sulfamoyl)phenyl)triazene], in assay [1], the “ABTS Assay IC50 value” stood at 282.32 µg/mL. On rat α-glucosidase, the “α-Glucosidase inhibition method IC50 value” is 222.91 µg/mL. Besides, the “DPPH Assay IC50 value” in assay [2] came out at 624 µg/mL. This compound also showed an IC50 in assay [3] of 624 µM.
`CCN(O)N=Nc1ccc(S(=O)(=O)Nc2cc(C)on2)cc1` [SM-2, 3ـhydroxyـ3ـethylـ1ـ(4ـ(Nـ(5ـmethylisoxazolـ3ـyl)sulfamoyl)phenyl)triazene]: in assay [1], the “ABTS Assay IC50 value” is 401.72 µg/mL. For the same compound, the “α-Glucosidase inhibition method IC50 value” on rat α-glucosidase was 201.99 µg/mL. Further, in assay [3], the half-inhibitory concentration (IC50) is 376 µM.
For the compound `C[C@H]1O[C@H](O[C@H]2[C@H](O)[C@@H](O)[C@@H](O[C@H]3[C@H](O)[C@@H](O)C(O)O[C@@H]3CO)O[C@@H]2CO)[C@H](O)[C@@H](O)[C@@H]1N[C@H]1C=C(CO)[C@@H](O)[C@H](O)[C@H]1O` (some centres unmarked) [acarbose, reference compound], the “α-Glucosidase inhibition method IC50 value” on rat α-glucosidase is reported as 12.21 (acarbose) μg/mL.
Regarding `CN(O)N=Nc1ccc(S(=O)(=O)Nc2nccs2)cc1` [ST-1, 3ـhydroxyـ3ـmethylـ1ـ(4ـ(Nـ(thiazolـ2ـyl)sulfamoyl)phenyl)triazene], at rat α-glucosidase, the “α-Glucosidase inhibition method IC50 value” turned out to be 238 µg/mL. For the same compound, the “DPPH Assay IC50 value” in assay [2] was 488 µg/mL and 488.06 µg/mL. This compound also gave a concentration for half-maximal inhibition (IC50) in assay [3] of 559 µM.
For the compound `CCCN(O)N=Nc1ccc(S(=O)(=O)Nc2onc(C)c2C)cc1` [SF-3, 3ـhydroxyـ3ـpropylـ1ـ(4ـ(Nـ(3,4ـdimethylisoxazolـ5ـyl)sulfamoyl)phenyl)triazene], in assay [1], the “ABTS Assay IC50 value” amounted to 218.94 µg/mL. Moreover, the “α-Glucosidase inhibition method IC50 value” at rat α-glucosidase is 235.55 µg/mL. In assay [2], the “DPPH Assay IC50 value” was 490.82 µg/mL. Also, half-maximal inhibition in assay [3] (IC50) required 419 µM.
For `Cc1ccc(N(O)N=Nc2ccc(S(=O)(=O)Nc3cc(C)on3)cc2)cc1` [SM-6, 3ـhydroxyـ3ـ(4ـmethylphenyl)ـ1ـ(4ـ(Nـ(5ـmethylisoxazolـ3ـyl)sulfamoyl)phenyl)triazene], in that order: 250.26 µg/mL, 262.74 µg/mL, 550.32 µg/mL and 425 µM.
In the same order, the values of `Cc1cc(NS(=O)(=O)c2ccc(N=NN(O)c3ccccc3)cc2)no1` [SM-4, 3ـhydroxyـ3ـphenylـ1ـ(4ـ(Nـ(5ـmethylisoxazolـ3ـyl)sulfamoyl)phenyl)triazene] are 104.13 µg/mL, 249 µg/mL, 583.31 µg/mL and 469 µM.
For the compound `Cc1ccc(N(O)N=Nc2ccc(S(=O)(=O)Nc3onc(C)c3C)cc2)cc1` [SF-6, 3ـhydroxyـ3ـ(4ـmethylphenyl)ـ1ـ(4ـ(Nـ(3,4ـdimethylisoxazolـ5ـyl)sulfamoyl)phenyl)triazene], the “ABTS Assay IC50 value” in assay [1] was 70 µg/mL and 70.62 µg/mL. For the same compound, on rat α-glucosidase, the “α-Glucosidase inhibition method IC50 value” came to 329 µg/mL. For the same compound, the “DPPH Assay IC50 value” in assay [2] worked out at 587.28 µg/mL. This compound had an IC50 in assay [3] of 612 µM.
As to `Cc1cccc(N(O)N=Nc2ccc(S(=O)(=O)Nc3onc(C)c3C)cc2)c1` [SF-5, 3ـhydroxyـ3ـ(3ـmethylphenyl)ـ1ـ(4ـ(Nـ(3,4ـdimethylisoxazolـ5ـyl)sulfamoyl)phenyl)triazene], the “ABTS Assay IC50 value” in assay [1] worked out at 164.34 µg/mL. For the same compound, the “α-Glucosidase inhibition method IC50 value” on rat α-glucosidase came out at 292 µg/mL. The “DPPH Assay IC50 value” in assay [2] was 423 µg/mL and 423.91 µg/mL. The half-maximal inhibitory concentration (IC50) in assay [3] was 546 µM and 548 µM.
Consider `Cc1noc(NS(=O)(=O)c2ccc(N=NN(O)c3ccccc3)cc2)c1C` [SF-4, 3ـhydroxyـ3ـphenylـ1ـ(4ـ(Nـ(3,4ـdimethylisoxazolـ5ـyl)sulfamoyl)phenyl)triazene], for which the “α-Glucosidase inhibition method IC50 value” at rat α-glucosidase is 233 µg/mL. Also, the “DPPH Assay IC50 value” in assay [2] is 578.76 µg/mL. Besides, the midpoint of inhibition in assay [3], the IC50, lay at 452 µM.
On to `CCCN(O)N=Nc1ccc(S(=O)(=O)Nc2nccs2)cc1` [ST-3, 3ـhydroxyـ3ـpropylـ1ـ(4ـ(Nـ(thiazolـ2ـyl)sulfamoyl)phenyl)triazene], for which the “ABTS Assay IC50 value” in assay [1] was found to be 160.145 µg/mL. At rat α-glucosidase, the “α-Glucosidase inhibition method IC50 value” was 252 µg/mL. Moreover, the “DPPH Assay IC50 value” in assay [2] is 662 µg/mL and 662.79 µg/mL. In assay [3], the IC50 is 586 µM.
As for `Cc1cccc(N(O)N=Nc2ccc(S(=O)(=O)Nc3nccs3)cc2)c1` [ST-5, 3ـhydroxyـ3ـ(3ـmethylphenyl)ـ1ـ(4ـ(Nـ(thiazolـ2ـyl)sulfamoyl)phenyl)triazene], in assay [1], the “ABTS Assay IC50 value” was 92.075 µg/mL. Also, the “α-Glucosidase inhibition method IC50 value” at rat α-glucosidase came out at 341 µg/mL. The “DPPH Assay IC50 value” in assay [2] was 472.08 µg/mL. Moreover, in assay [3], the 50% inhibitory concentration (IC50) is 558 µM.
In the case of `Cc1cccc(N(O)N=Nc2ccc(S(=O)(=O)Nc3cc(C)on3)cc2)c1` [SM-5, 3ـhydroxyـ3ـ(3ـmethylphenyl)ـ1ـ(4ـ(Nـ(5ـmethylisoxazolـ3ـyl)sulfamoyl)phenyl)triazene], the “ABTS Assay IC50 value” in assay [1] turned out to be 81.50 µg/mL. In addition, the “α-Glucosidase inhibition method IC50 value” at rat α-glucosidase is 314.43 µg/mL. Besides, the “DPPH Assay IC50 value” in assay [2] was 660 µg/mL and 660.39 µg/mL. Moreover, the IC50 in assay [3] is 519 µM.
In the case of `O=S(=O)(Nc1nccs1)c1ccc(N=NN(O)c2ccccc2)cc1` [ST-4, 3ـhydroxyـ3ـphenylـ1ـ(4ـ(Nـ(thiazolـ2ـyl)sulfamoyl)phenyl)triazene], the “α-Glucosidase inhibition method IC50 value” at rat α-glucosidase is 280.03 µg/mL. In addition, in assay [2], the “DPPH Assay IC50 value” was 565.88 µg/mL. In addition, the half-inhibitory concentration (IC50) in assay [3] is 550 µM.
In the same order, the values of `Cc1noc(NS(=O)(=O)c2ccc(N=NN(C)O)cc2)c1C` [SF-1, 3ـhydroxyـ3ـmethylـ1ـ(4ـ(Nـ(3,4ـdimethylisoxazolـ5ـyl)sulfamoyl)phenyl)triazene] are 270 µg/mL, 556.65 µg/mL and 531 µM.
